Experimental data: ChEMBL document CHEMBL1123641, “Antiulcer agents. 2. Gastric antisecretory, cytoprotective, and metabolic properties of substituted imidazo[1,2-a]pyridines and analogues” (J Med Chem, 1987)
Activity calls are given as the source filed them. The rule behind the calls is not given here.

Columns and labels:
Canis familiaris [1] = test: Antisecretory activity in histamine stimulated dogs following 5 mg/kg i.v. administration.; type: functional; conditions: Canis lupus familiaris, route intravenous
Outline: (§1)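 Adult mongrel dogs with surgically prepared Heidenhain pouches, acid secretion stimulated with histamine. Compound given intravenously (0.1-5 mg/kg range). Acid output reduction is expressed relative to the nondrug-treated control value in the same animal, each dog serving as its own control. Unless noted otherwise, one dog per compound. ED50 is the iv dose reducing acid output to 50% of control.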

Canis familiaris [2] = test: Antisecretory activity in histamine stimulated dogs at 5 mg/kg dose administered intravenously; type: functional; conditions: Canis lupus familiaris; route intravenous; outline: as §1
Canis familiaris [3] = test: Antisecretory activity in histamine stimulated dogs at 5 mg/kg dose administered orally measured as 50% effective concentration; type: functional; conditions: Canis lupus familiaris, route oral
Outline: (§2)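 Heidenhain pouch mongrel dogs, histamine-stimulated acid secretion. Compound given orally at 2–8 mg/kg. Reduction in acid output is relative to the same animal's own nondrug control, since histamine response depends on pouch size. Usually a single dog per compound. Oral ED50 is the dose reducing acid output to 50% of control.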

Canis familiaris [4] = test: Antisecretory activity in histamine stimulated dogs at 0.1 mg/kg dose administered intravenously; type: functional; conditions: Canis lupus familiaris, route intravenous; outline: as §1
Rattus norvegicus [5] = species: Rattus norvegicus; test: Cytoprotective activity in rats against the ethyl alcohol stimulated ulcers measured as effective dose; type: functional
Outline: (§3)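 Rats were dosed orally at 1–30 mg/kg, 30 min before an oral challenge of absolute ethanol. Ethanol-induced gastric lesions were scored 1 h later, and an effective dose was estimated.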

Rattus norvegicus [6] = test: Antisecretory activity in pylorus ligated rats at a 40 mg/kg dose administered intraperitoneally; type: functional; conditions: ip, route intraperitoneal
Outline: (§4)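 Pylorus-ligated rats, six per compound and eight controls. Compound given intraperitoneally at 40 mg/kg at the time of ligation. Reduction in acid output measured over 4 h.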

Canis familiaris [7] = test: Antisecretory activity in histamine stimulated dogs at 1 mg/kg dose administered intravenously; type: functional; conditions: Canis lupus familiaris, route intravenous; outline: as §1
Canis familiaris [8] = test: Antisecretory activity in histamine stimulated dogs at 2 mg/kg dose administered intravenously; type: functional; conditions: Canis lupus familiaris, route intravenous; outline: as §1
Canis familiaris [9] = test: Antisecretory activity in histamine stimulated dogs at 4 mg/kg dose administered orally; type: functional; conditions: Canis lupus familiaris, route oral; outline: as §2
Canis familiaris [10] = test: Antisecretory activity in histamine stimulated dogs at 2 mg/kg dose administered orally; type: functional; conditions: Canis lupus familiaris, route oral; outline: as §2
Canis familiaris [11] = test: Antisecretory activity in histamine stimulated dogs at 8 mg/kg dose administered orally; type: functional; conditions: Canis lupus familiaris, route oral; outline: as §2
Canis familiaris [12] = test: percentage inhibition of acid secretion in histamine stimulated dogs at a dose of 0.05 mg/kg; type: functional; conditions: Canis lupus familiaris
Canis familiaris [13] = test: percentage inhibition of acid secretion in histamine stimulated dogs at a dose of 0.2 mg/kg; type: functional; conditions: Canis lupus familiaris
Canis familiaris [14] = test: Antisecretory activity in histamine stimulated dogs at 5 mg/kg dose administered orally; type: functional; conditions: Canis lupus familiaris; route oral; outline: as §2
Rattus norvegicus [15] = test: Antisecretory activity in pylorus ligated rats at 40 mg/kg dose administered intraperitoneally; conditions: ip
Rattus norvegicus [16] = test: Antisecretory activity in pylorus ligated rats at 40 mg/kg dose administered intraperitoneal; type: functional; conditions: ip; outline: as §4
Canis familiaris [17] = test: percentage inhibition of acid secretion in histamine stimulated dogs at a dose of 0.4 mg/kg; type: functional; conditions: Canis lupus familiaris
Rattus norvegicus [18] = species: Rattus norvegicus; test: animal or person; conditions: Canis lupus familiaris, in Rattus norvegicus, ip, 4 h
Canis familiaris [19] = species: Canis familiaris; conditions: Canis lupus familiaris
Canis familiaris [20] = test: The oral dose of cimetidine required to reduce acid output to 50% of control value in histamine stimulated dogs; conditions: Canis lupus familiaris
Canis familiaris [21] = test: The intravenous dose of cimetidine required to reduce acid output to 50% of control value in histamine stimulated dogs; conditions: Canis lupus familiaris
Rattus norvegicus [22] = species: Rattus norvegicus; test: Cytoprotective activity in rats against the ethyl alcohol stimulated ulcers measured as effective dose; In active; type: functional, organism-based; outline: as §3

Cc1nc2c(OCc3ccccc3)cccn2c1CC#N
inhibition in vivo at 5 mg/kg (Canis familiaris [1]): 99% | ED50 (Canis familiaris [2]): 0.09 mg/kg | ED50 at 5 mg/kg (Canis familiaris [3]; dose 5 mg/kg): 4.4 mg/kg | inhibition in vivo at 0.1 mg/kg (Canis familiaris [4]): 49% | ED50 (Rattus norvegicus [5]): 3 mg/kg | inhibition in vivo at 40 mg/kg (Rattus norvegicus [6]): 98% | inhibition in vivo at 1 mg/kg (Canis familiaris [7]): 83% | inhibition in vivo at 2 mg/kg (Canis familiaris [8]): 95% | inhibition in vivo at 4 mg/kg (Canis familiaris [9]): 42% | inhibition in vivo at 2 mg/kg (Canis familiaris [10]): 20% | inhibition in vivo at 8 mg/kg (Canis familiaris [11]): 77%

Cc1nc2c(OCc3ccccc3)cccn2c1N
ED50 (Canis familiaris [2]): 0.1 mg/kg | inhibition in vivo at 0.1 mg/kg (Canis familiaris [4]): 55% | ED50 (Rattus norvegicus [5]): 6 mg/kg | inhibition in vivo at 40 mg/kg (Rattus norvegicus [6]): 99% | inhibition in vivo at 0.05 mg/kg (Canis familiaris [12]): 15% | inhibition in vivo at 2 mg/kg (Canis familiaris [8]): 97% | inhibition in vivo at 4 mg/kg (Canis familiaris [9]): 74% | inhibition in vivo at 0.2 mg/kg (Canis familiaris [13]): 41% | ED50 (Canis familiaris [14]): 2 mg/kg | inhibition in vivo at 2 mg/kg (Canis familiaris [10]): 50% | inhibition in vivo at 8 mg/kg (Canis familiaris [11]): 96%

COc1c(C)nc2c(CCc3ccccc3)cccn12
ED50 (Rattus norvegicus [5]): 20 mg/kg | inhibition in vivo at 2 mg/kg (Canis familiaris [8]): 0% | inhibition in vivo at 40 mg/kg (Rattus norvegicus [15]): 45%

Cc1nc2cccc(CCc3ccccc3)n2c1N
inhibition in vivo at 40 mg/kg (Rattus norvegicus [16]): 40% | ED50 (Rattus norvegicus [5]): 14 mg/kg

Cc1ccn2c(CC#N)c(C)nc2c1OCc1ccccc1
ED50 (Canis familiaris [2]): 0.53 mg/kg | ED50 (Canis familiaris [3]): 7.8 mg/kg | ED50 (Rattus norvegicus [5]): 13 mg/kg | inhibition in vivo at 40 mg/kg (Rattus norvegicus [6]): 99% | inhibition in vivo at 1 mg/kg (Canis familiaris [7]): 74% | inhibition in vivo at 2 mg/kg (Canis familiaris [8]): 90% | inhibition in vivo at 4 mg/kg (Canis familiaris [9]): 20% | inhibition in vivo at 0.2 mg/kg (Canis familiaris [13]): 1% | inhibition in vivo at 0.4 mg/kg (Canis familiaris [17]): 39% | inhibition in vivo at 2 mg/kg (Canis familiaris [10]): 8% | inhibition in vivo at 8 mg/kg (Canis familiaris [11]): 59%

CN/C(=N\CCSCc1nc[nH]c1C)NC#N [CIMETIDINE]
ED50 (Rattus norvegicus [18]): 26.1 mg/kg | ED50 (Canis familiaris [19]): inactive | ED50 (Canis familiaris [20]): 1.25 mg/kg | ED50 (Canis familiaris [21]): 0.66 mg/kg

CC(=O)Oc1c(C)nc2c(CCc3ccccc3)cccn12
inhibition in vivo at 40 mg/kg (Rattus norvegicus [6]): 64% | inhibition in vivo at 2 mg/kg (Canis familiaris [8]): 6% | ED50 (Rattus norvegicus [22]): inactive
